For data set [1], the system named is Human immunodeficiency virus 1. The data set can be described thus: (§1) Inhibition of HIV-1 nucleocapsid protein (12 to 55 residues) assessed a sreduction in TAR29/cTAR29 duplex formation preincubated for 15 mins followed by TAR29/cTAR29 addition and measured after 15 mins by nucleocapsid annealing mediated electrophoresis assay. A digest of the protocol: (§2)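 TAR29 and cTAR29 hairpins folded separately (95°C 5 min, slow cooling) in Tris 25 mM, NaCl 30 mM, Mg(ClO4)2 0.2 mM, pH 7.5. NC(12–55, LAI strain; final 8 μM) preincubated with compound (DMSO ≤2%) 15 min at room temperature. Then 1 μM each hairpin added, 15 min at room temperature. Stopped with SDS/EDTA loading buffer; duplex resolved on native 12% PAGE. IC50 from Hill fit, triplicates.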

A short description of data set [2]: as §1. Further details: species or system Human immunodeficiency virus 1. A digest of the protocol:
as §2

Data set [3] has as its system Human immunodeficiency virus 1. Put plainly: Binding affinity to HIV-1 nucleocapsid protein (1 to 55 residues) at 5 uM incubated for 30 mins by ESI-MS method.
Data set [4] has as its system Human immunodeficiency virus 1. Put plainly: Binding affinity to HIV-1 nucleocapsid protein (1 to 55 residues) assessed as fractional protein occupancy ratio at 5 uM incubated for 30 mins by ESI-MS method.
Data set [5] is described as follows: Selectivity index, ratio of IC50 for human MT2 cells to IC50 for HIV1 NL4-3 infected in human MT2 cells. The format is toxicity, cell-based. The conditions noted are these: uninfected versus infected with HIV1 NL4-3, read-out: Ratio IC50. Summed up: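 Selectivity index from TD50 in MT-2 cells and IC50 from the BiCycle assay. […] BiCycle IC50: MT-2 cells infected with NL4-3 with compound for 72 h; supernatant then transferred to TZM-bl cells, luciferase read after 48 h.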

Another data set relates to TZM. Put plainly: Cytotoxicity against human TZM-bl cells after 48 hrs by CellTiter-Glo reagent-based assay. The class given is cell-based. Summed up: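 Viability was measured by CellTiter-Glo ATP luminescence. TZM-bl cells (15,000/well) were incubated 48 h at 37°C, 5% CO2, with serial two-fold compound dilutions from 3.1 to 400 μM. Medium was then replaced by reagent, shaken 10 min, and luminescence read. TD50 was derived from RLU normalised to untreated cells (100% viability), with a 95% confidence interval.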

A further data set relates to MT2. Put plainly: Cytotoxicity against human MT2 cells after 72 hrs by CellTiter-Glo reagent-based assay. The conditions noted are these: MT2, 72 h.
Data set [6] relates to Human immunodeficiency virus 1. Put plainly: Antiviral activity against HIV1 NL4-3 infected in human TZM-bl cells measured after 2 days by luciferase reporter gene based monocycle infection assay. The format is functional, organism-based. The conditions noted are these: Human immunodeficiency virus 1, NL4-3, TZM-bl, 48 h. A digest of the protocol: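 TZM-bl cells (30,000/well) were infected with an NL4-3 stock in the presence of serial five-fold compound dilutions from 5 nM to 400 μM. Plates were held at 37°C, 5% CO2, for two days. Cells were then lysed and luciferase was read as RLU. IC50 was fitted from per-well RLU with a 95% confidence interval.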

Data set [7] in a line: Inhibition of HIV-1 nucleocapsid protein (11 to 55 residues) chaperone activity assessed as reduction in nucleocapsid-induced Alexa488-labeled TAR55AD nucleic acid destabilization using Dabcyl as quencher by spectrofluorimetry based nucleic acid destabilization assay. Also on record: species or system Human immunodeficiency virus 1. Summed up:
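Preformed complex of 100 nM cTAR55 (5'-Alexa488, 3'-Dabcyl) and 1000 nM NC(11–55, MAL strain, Zn-loaded) in Tris 25 mM, NaCl 30 mM, MgCl2 0.2 mM, pH 7.5. Compound titrated in (25–500 μM); emission spectra taken at 480 nm excitation, 20°C. Inhibition calculated relative to cTAR alone and cTAR+NC, corrected for dilution and compound fluorescence. IC50 from Hill dose-response fit, triplicates.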

A short description of data set [8]: Selectivity index, ratio of IC50 for human TZM-bl cells to IC50 for HIV1 NL4-3 infected in human TZM-bl cells. The conditions noted are these: uninfected versus infected with HIV1 NL4-3, read-out: Ratio IC50. The class given is toxicity, cell-based. A digest of the protocol: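 Selectivity index from TD50 in TZM-bl cells and IC50 from the MonoCycle assay. […] MonoCycle IC50: 30,000 TZM-bl cells/well infected with NL4-3 with five-fold dilutions 5 nM–400 μM; luciferase RLU read after two days.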

Data set [9] deals with Human immunodeficiency virus 1. The data set can be described thus: Antiviral activity against HIV1 NL4-3 infected in human MT2 cells incubated for 72 hrs followed by reinfection in human TZM-bl cells measured after 48 hrs by luciferase reporter gene based bicycle infection assay. The format is functional, organism-based. The conditions noted are these: Human immunodeficiency virus 1, NL4-3. Summed up: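 This is a two-cycle format. MT-2 cells (50,000/well) were infected with NL4-3 alongside five-fold compound dilutions (5 nM–400 μM) and kept 72 h at 37°C, 5% CO2. Supernatant carrying first-round virus then infected TZM-bl cells (30,000/well) for 48 h under the same conditions. Luciferase RLU gave the IC50 with a 95% confidence interval.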

The test system of data set [10] is Human immunodeficiency virus 1. Put plainly: Inhibition of HIV-1 nucleocapsid protein (11 to 55 residues) assessed as reduction in dTAR55/cTAR55AD nucleic acid annealing at 200 uM by Alexa488 dye-based fluorimetric analysis. Summed up:
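Pseudo-first-order annealing: 10 nM cTAR55 (5'-Alexa488, 3'-Dabcyl) and 100 nM dTAR55, each premixed with 8-fold NC(11–55, MAL strain, Zn-loaded). Buffer was Tris 25 mM, NaCl 30 mM, MgCl2 0.2 mM, pH 7.5, with 1% DMSO. Compound added to the dTAR55/NC mix. Fluorescence read at 480/519 nm, 20°C; rate constant from mono-exponential fit.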

The source made the active and inactive calls. The rule behind the calls is not given here.

For the molecule `O=C(O)CCC1NC(=O)N(Cc2ccccc2)C1=O` (configuration not stated), in [1], the inhibition entry was “inactive”.

For `Cc1ccc(-c2nn(CCC(=O)O)cc2/C=C2\SC(=N)NC2=O)cc1`, the inhibition entry in data set [1] was “inactive”.

With `O=C(O)C1CCN(c2ncnc3nc[nH]c23)CC1`, in data set [1], the inhibition entry is “inactive”.

`N#Cc1ccc(CSc2nc3[nH]ncc3c(=O)[nH]2)cc1`: the inhibition result in data set [1] is “inactive”.

As for `O=c1[nH]c2ccc(S(=O)(=O)Nc3ccc(S(=O)(=O)NCC(F)(F)F)cc3)cc2o1`, the half-maximal inhibitory concentration (IC50) result in data set [2] was “Not Active”.

Take `O=C(COc1cccc(Cl)c1Cl)N1CCNC1=O`: the inhibition entry in data set [1] is “inactive”.

On to `O=c1[nH]c2ccc(S(=O)(=O)Nc3cc(C(F)(F)F)ccc3Cl)cc2o1`, for which, in [2] (read-out: IC50), the IC50 is 179 µM. Further, in [3], the outcome was Active.

Consider `N#Cc1cnc(SCc2cccc(C(N)=O)c2)nc1N`, for which, in data set [1], the inhibition result is “inactive”.

As for `Cc1ccc(NC(=O)CCn2c(=O)[nH]c3cc(S(=O)(=O)N4CCCC4)ccc32)cc1`, the IC50 entry in data set [2] is listed as “Not Active”.

Regarding `O=c1[nH]c2ccc(S(=O)(=O)Nc3cc(-c4ccccc4)no3)cc2[nH]1`, the IC50 entry in data set [2] was “Not Active”.

Regarding `Cc1nc2c(c(=O)[nH]1)CCN(S(=O)(=O)c1cccc3nsnc13)C2`, the inhibition result in data set [1] is “inactive”.

As to `O=C(CCC1NC(=O)c2ccccc21)Nc1nc[nH]n1` (configuration not stated), in data set [1], the inhibition result was “inactive”.

Regarding `CS(=O)(=O)N1CCc2cc(NS(=O)(=O)c3ccc4[nH]c(=O)oc4c3)ccc21`, the IC50 entry in data set [2] is reported as “Not Active”.

On to `Nc1cccc(C(=O)NCCCC(=O)O)c1`, for which the inhibition result in data set [1] is “inactive”.

Consider `COc1ccccc1NC(=O)CCNS(=O)(=O)c1ccc2nc(O)oc2c1`, for which the IC50 result in [2] was “Not Active”.

For the molecule `c1ccc(-c2ccnc3[nH]ccc23)c(OCCn2ccnc2)c1`, the inhibition entry in data set [1] was “inactive”.

Take `N=C(N)NS(=O)(=O)c1ccc2[nH]c(=O)oc2c1`: in data set [2] (read-out: IC50), the IC50 amounted to 203 µM.

Take `O=C(CSc1ccccn1)c1ccc(O)c(O)c1`: the inhibition result in data set [1] is “inactive”.

In the case of `COc1ccccc1-c1nccn1CCc1n[nH]c(=O)[nH]1`, the inhibition entry in data set [1] was “inactive”.

Regarding `COc1cccc(-n2c(CCn3cccn3)n[nH]c2=O)c1`, the inhibition result in data set [1] is “inactive”.

Take `O=C(O)c1ccc2c(c1)CCN2S(=O)(=O)c1ccc2[nH]c(=O)oc2c1`: the IC50 in [2] (read-out: IC50) was 163 µM. For the same molecule, the result in data set [3] was Active.

For `COc1cccc(CNn2cnnc2S)c1OCc1ccccc1`, in data set [1], the inhibition result was “inactive”.

Take `CSCCC(NS(=O)(=O)c1ccc2[nH]c(=O)oc2c1)C(=O)O` (configuration not stated): the IC50 entry in data set [2] was “Not Active”.

`Cc1cc2[nH]c(=O)oc2cc1S(=O)(=O)NN1CCc2c(nc[nH]c2=O)C1`: in data set [2] (read-out: IC50), the IC50 was 170 µM. Also, in [3], the result was Active.

Turning to `N=C(N)c1ccc(N2CCCCC2)cc1`, in data set [1], the inhibition result was “inactive”.

Take `NC(=O)c1ccc(CNC(=O)Cn2ccc(=O)[nH]c2=O)cc1`: the inhibition result in data set [1] is “inactive”.

`Cc1cc(CCCNc2nnnn2-c2ccccc2)n[nH]1`: the inhibition entry in [1] is “inactive”.

With `COc1ccc(O)c(C(=O)c2cnc3[nH]c(=O)[nH]c(=O)c3c2)c1`, the inhibition result in data set [1] is “inactive”.

With `O=C1N=NC(=S)N1c1ccc(Cl)c(Cl)c1`, in data set [1], the inhibition result was “Active”.

Consider `O=C(O)CNS(=O)(=O)c1ccc2[nH]c(=O)oc2c1`, for which, in [2], the IC50 entry is recorded as “Not Active”.

With `O=C(Cn1[nH]cc2c(=O)ncnc1-2)NC1(c2ccccc2)CCC1`, the inhibition entry in [1] was “inactive”.

Turning to `O=c1cc(Cc2nnc(S)n2-c2ccc(Cl)cc2)[nH]c(=O)[nH]1`, the inhibition entry in [1] is “Active”.

Consider `Cc1cc(C)n(CCOC(=O)c2ccc(N3CCNC3=O)cc2)n1`, for which the inhibition result in data set [1] is “inactive”.

For the molecule `Cc1nc(CN(C)S(=O)(=O)c2cc3[nH]c(=O)[nH]c3cc2Br)no1`, the IC50 result in data set [2] is on record as “Not Active”.

Consider `Cc1cc(COc2ccc(Cl)cc2C(N)=O)no1`, for which the inhibition result in data set [1] is “inactive”.

For `Cc1ccc(NS(=O)(=O)c2ccc3oc(=O)[nH]c3c2)c(C)c1`, the Ratio in data set [4] is 0.06. The result in [3] was Active.

Regarding `O=C(CO)N1CCCC(c2[nH]ncc2Cc2ccccc2)C1` (configuration not stated), in [1], the inhibition result is “inactive”.

Turning to `O=c1[nH]c2ccc(S(=O)(=O)Nn3cnnc3)cc2o1`, in [2], the IC50 result is listed as “Not Active”.

As to `O=c1[nH]c2ccc(S(=O)(=O)O)cc2[nH]1`, the IC50 result in [2] was “Not Active”.

Take `Cc1nc[nH]c1-c1nccn1CCCc1ccccc1`: the inhibition entry in data set [1] was “inactive”.

With `NC(=O)c1ccn(COc2ccccc2F)n1`, the inhibition entry in data set [1] is “inactive”.

Turning to `COc1ccc(C(C)(C)C)cc1NS(=O)(=O)c1ccc2[nH]c(=O)[nH]c2c1`, the IC50 result in data set [2] is “Not Active”.

As to `O=C(O)c1ccc(NS(=O)(=O)c2ccc3[nH]c(=O)[nH]c3c2)cc1O`, the IC50 entry in [2] is recorded as “Not Active”.

`CC(CCc1ccccc1)NC(=O)c1ccc[nH]c1=O` (configuration not stated): the inhibition result in data set [1] was “inactive”.

On to `CC(=O)c1sc(NS(=O)(=O)c2ccc3[nH]c(=O)[nH]c3c2)nc1C`, for which the half-maximal inhibitory concentration (IC50) entry in [2] is recorded as “Not Active”.

As for `O=c1[nH]c2cc(S(=O)(=O)Nc3ccc4[nH]ncc4c3)ccc2o1`, the IC50 in data set [2] (read-out: IC50) is 20 µM; with MT2 it was 140 µM; in data set [6], 30.6 µM; in data set [7], 210 µM; in data set [9], 36.4 µM. Besides, the results for the selectivity ratio in [5] and in [8] were 3.8 and 5.1, respectively. The molecule also gave a TD50 with TZM of 155 µM. Besides, the Ratio in data set [4] turned out to be 0.16. Besides, the result in [3] was Active. Besides, the inhibition in [10] was 40%.

In the case of `COc1ccc2[nH]c(C(N)=O)cc2c1`, in [1], the inhibition entry was “inactive”.

Consider `O=C1CN(C(=O)Cc2n[nH]c(=O)c3ccccc23)CCN1`, for which, in [1], the inhibition result was “inactive”.

The values are drawn from ChEMBL document CHEMBL4251639, “Identification of novel 2-benzoxazolinone derivatives with specific inhibitory activity against the HIV-1 nucleocapsid protein” (Eur J Med Chem, 2018).
